Measured values from ChEMBL document CHEMBL1123670, “Inhibitors of cyclic AMP phosphodiesterase. 2. Structural variations of N-cyclohexyl-N-methyl-4-[(1,2,3,5-tetrahydro- 2-oxoimidazo[2,1-b]quinazolin-7-yl)-oxy]butyramide (RS-82856)” (J Med Chem, 1987).

Experiments:
Homo sapiens = organism: Homo sapiens; assay: Ratio of IC50 of inhibition of platelet aggregation to IC50 of inhibition of platelet PDE (Efficacy index); assay type: functional
In short: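 Efficacy index is the IC50 for inhibition of ADP-induced platelet aggregation divided by the IC50 for human platelet PDE inhibition. Both IC50s come from graphical dose-response curves (five concentrations, triplicate).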

[1] = Inhibition of ADP-induced platelet aggregation; assay type: functional
In short: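 ADP-induced platelet aggregation. Read-out is the rate of change in percentage transmission of the primary aggregation phase after 5 min incubation. Each agent tested at five concentrations in triplicate, with experiments repeated at least twice using platelets from different donors. IC50 (μM) determined graphically.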

[2] = target: Phosphodiesterase; PDE3 & PDE4 (Homo sapiens) (UniProt P27815+Q14432+Q08499+Q07343+Q13370+Q08493); assay: In vivo inhibition of cyclic AMP phosphodiesterase from dog heart
In short: (§1)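 Cyclic AMP phosphodiesterase prepared from human platelets (IC50, nM) or from rat or dog heart tissue (IC25, nM). Each agent tested at five inhibitor concentrations in triplicate. IC50/IC25 read graphically from the dose-response curve.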

Phosphodiesterase 3 = Phosphodiesterase 3 (Homo sapiens, UniProt Q14432+Q13370); assay: In vitro inhibition of cyclic AMP phosphodiesterase from human platelets
[3] = In vivo inhibition of cyclic AMP phosphodiesterase from rat heart; settings: in the assay text read “In vitro” for “In vivo”; in short: as §1
[4] = Canis lupus familiaris; in the assay text read “In vitro” for “In vivo”; target entry is the homologue from another species
[5] = Canis lupus familiaris; target entry is the homologue from another species; in the assay text read “In vitro” for “In vivo”

| SMILES | IC50 [1] | IC25 [2, 4] | IC50 (Phosphodiesterase 3) | IC25 [2, 5] | Ratio (Homo sapiens) | IC25 [3] |
| --- | --- | --- | --- | --- | --- | --- |
| CC[C@H]1C(=O)NC2=Nc3ccc(OCCCC(=O)N(C)C4CCCCC4)cc3CN21 | 8200 nM |  | 580 nM | 450 nM | 14 |  |
| C[C@@H]1C(=O)NC2=Nc3ccc(OCCCC(=O)N(C)C4CCCCC4)cc3CN21 | 360 nM |  | 5.4 nM | 27 nM | 66 |  |
| CC(O)[C@H]1C(=O)NC2=Nc3ccc(OCCCC(=O)N(C)C4CCCCC4)cc3CN21 (some centres undefined) | 22000 nM |  | 1000 nM | 1700 nM | 22 |  |
| O=C1CN2Cc3cc(OCCCC(=O)N4CCCCC4)ccc3N=C2N1 | 14500 nM |  | 260 nM |  | 56 | 1500 nM |
| CN(C(=O)CCCOc1ccc2c(c1)NC1=NC(=O)CN1C2)C1CCCCC1 | 26000 nM |  | 150 nM | 64 nM | 173 |  |
| CN(C(=O)CCCOc1ccc2c(c1)CN1C(=O)C(=O)NC1=N2)C1CCCCC1 | 150000 nM | 1700 nM | 4400 nM |  | 34 |  |
| CCOC(=O)CCCOc1ccc2c(c1)CN1CC(=O)NC1=N2 | 1600 nM |  | 240 nM | 440 nM | 6.7 |  |
| CN(C(=O)CCCOc1ccc2c(c1)CN1CC(=O)NC1=N2)C1CCCCCCC1 | 190 nM | 1.6 nM | 2.2 nM |  | 86 |  |
| CN(C(=O)CCCOc1ccc2c(c1)CN1CCC(=O)NC1=N2)C1CCCCC1 | 1900 nM |  | 130 nM | 100 nM | 14.6 |  |
| CN(Cc1ccccc1)C(=O)CCCOc1ccc2c(c1)CN1CC(=O)NC1=N2 | 980 nM |  | 26 nM |  | 38 | 240 nM |
| O=C1CN2Cc3cc(OCCCC(=O)N(CCCO)C4CCCCC4)ccc3N=C2N1 | 1700 nM | 17 nM | 6 nM |  | 283 |  |
| CC(O)[C@@H]1C(=O)NC2=Nc3ccc(OCCCC(=O)N(C)C4CCCCC4)cc3CN21 (some centres undefined) | 54000 nM | 3700 nM | 1600 nM |  | 34 |  |
| CN(C(=O)NCCOc1ccc2c(c1)CN1CC(=O)NC1=N2)C1CCCCC1 | 8600 nM | 780 nM | 17 nM |  | 506 |  |
| CN(C(=O)CCCOc1ccc2c(c1)CN1C(=N2)NC(=O)C12CC2)C1CCCCC1 | 50000 nM | 3700 nM | 760 nM |  | 66 |  |
| O=C1CN2Cc3cc(OCCCC(=O)OC4CCCCC4)ccc3N=C2N1 | 3400 nM | 43 nM | 18 nM |  | 168 |  |
| O=C1CN2Cc3cc(OCCCC(=O)N(CCCCO)C4CCCCC4)ccc3N=C2N1 | 4000 nM |  | 6.4 nM | 7.2 nM | 625 |  |
| CC(C)N(C(=O)CCCOc1ccc2c(c1)CN1CC(=O)NC1=N2)C1CCCCC1 | 260 nM | 15 nM | 3.2 nM |  | 81 |  |
| CN(C(=O)CCCOc1ccc2c(c1)CN1C(=O)CNC1=N2)C1CCCCC1 | 120000 nM | 1600 nM | 15000 nM |  | 8 |  |
| CN(C(=O)CCCOc1ccc2c(c1)CN1C(=N2)NC(=O)[C@@H]1CO)C1CCCCC1 | 15500 nM | 90 nM | 27.5 nM |  | 563 |  |
| O=C1CN2Cc3cc(OCCCC(=O)N(Cc4ccccc4)Cc4ccccc4)ccc3N=C2N1 |  |  |  |  |  | 60 nM |
| CN(C(=O)CCCCc1ccc2c(c1)CN1CC(=O)NC1=N2)C1CCCCC1 | 6600 nM | 220 nM | 200 nM |  | 33 |  |
| O=C1CN2Cc3cc(OCCCC(=O)N(CCN4CCOCC4)C4CCCCC4)ccc3N=C2N1 | 1000 nM |  | 4.1 nM | 32 nM | 243 |  |
| O=C1CN2Cc3cc(OCCCC(=O)N(C(CO)CO)C4CCCCC4)ccc3N=C2N1 | 82000 nM |  | 12 nM | 26 nM | 6833 |  |

Further compounds by falling IC50 [1], results first:

| IC50 [1] | IC25 [2, 4] | IC50 (Phosphodiesterase 3) | IC25 [2, 5] | SMILES | Ratio (Homo sapiens) | IC25 [3] |
| --- | --- | --- | --- | --- | --- | --- |
| 90000 nM |  | 1200 nM |  | CN(C)C(=O)CCCOc1ccc2c(c1)CN1CC(=O)NC1=N2 | 75 |  |
| 60000 nM | 1500 nM | 2000 nM |  | CN(C(=O)CCCOc1cccc2c1CN1CC(=O)NC1=N2)C1CCCCC1 | 30 |  |
| 58000 nM |  | 3100 nM | 6600 nM | CN(C(=O)CCCS(=O)(=O)c1ccc2c(c1)CN1CC(=O)NC1=N2)C1CCCCC1 | 19 |  |
| 47000 nM |  | 690 nM | 380 nM | NC(=O)CCCOc1ccc2c(c1)CN1CC(=O)NC1=N2 | 68 |  |
| 25000 nM | 260 nM | 140 nM |  | CN(C(=O)CCCSc1ccc2c(c1)CN1CC(=O)NC1=N2)C1CCCCC1 | 178 |  |
| 25000 nM |  | 120 nM | 290 nM | CN(C(=O)CCCOc1ccc2c(c1)CN1CC(=O)NC1=N2)C1CCC(O)CC1 (centres undefined) | 208 |  |
| 20000 nM |  | 11 nM | 100 nM | NC(=O)CN(C(=O)CCCOc1ccc2c(c1)CN1CC(=O)NC1=N2)C1CCCCC1 | 1818 |  |
| 10000 nM | 180 nM | 72 nM |  | O=C1CN2Cc3cc(OCCCC(=O)NC4CCCCC4)ccc3N=C2N1 | 139 |  |
| 9200 nM |  | 15 nM |  | CN(C(=O)CCCOc1ccc2c(c1)CN1CC(=O)NC1=N2)C(c1ccccc1)c1ccccc1 | 613 | 60 nM |
| 6900 nM |  | 18.5 nM | 72 nM | CN(C(=O)CCCOc1ccc2c(c1)CN1C(=N2)NC(=O)[C@H]1CO)C1CCCCC1 | 373 |  |
| 5600 nM | 620 nM | 370 nM |  | CC[C@@H]1C(=O)NC2=Nc3ccc(OCCCC(=O)N(C)C4CCCCC4)cc3CN21 | 15 |  |
| 4300 nM | 2400 nM | 470 nM |  | CN(C(=O)CCCOc1ccc2c(c1)CN1C(=N2)NC(=O)C1(C)C)C1CCCCC1 | 9 |  |
| 4000 nM |  | 3.6 nM | 2 nM | O=C1CN2Cc3cc(OCCCC(=O)N(CCCCCCO)C4CCCCC4)ccc3N=C2N1 | 1111 |  |
| 3600 nM | 7 nM | 5.6 nM |  | O=C1CN2Cc3cc(OCCCC(=O)N(CCn4ccnc4)C4CCCCC4)ccc3N=C2N1 | 642 |  |
| 2850 nM |  | 12.5 nM |  | O=C1CN2Cc3cc(OCCCC(=O)N(CCO)C4CCCCC4)ccc3N=C2N1 | 228 | 70 nM |
| 2700 nM | 2.3 nM | 4.9 nM |  | O=C1CN2Cc3cc(OCCCC(=O)N(CCCCCO)C4CCCCC4)ccc3N=C2N1 | 551 |  |
| 1500 nM | 58 nM | 13 nM |  | CN(C(=O)OCCOc1ccc2c(c1)CN1CC(=O)NC1=N2)C1CCCCC1 | 115 |  |
| 1450 nM |  | 48 nM | 25 nM | CN(C(=O)CCCOc1ccc2c(c1)CN1CC(=O)NC1=N2)C1CCCC1 | 30 |  |
| 1100 nM |  | 14 nM | 100 nM | CN(C(=O)CCCOc1ccc2c(c1Cl)CN1CC(=O)NC1=N2)C1CCCCC1 | 79 |  |
| 1000 nM | 18 nM | 4.5 nM |  | O=C1CN2Cc3cc(OCCCc4nnnn4C4CCCCC4)ccc3N=C2N1 | 222 |  |
| 880 nM |  | 13.5 nM |  | O=C1CN2Cc3cc(OCCCC(=O)N4CCCC5CCCCC54)ccc3N=C2N1 (centres undefined) | 65 | 200 nM |
| 860 nM |  | 4.6 nM |  | CN(C(=O)CCCCOc1ccc2c(c1)CN1CC(=O)NC1=N2)C1CCCCC1 | 187 | 22 nM |
| 700 nM |  | 2 nM | 10 nM | COC(=O)CN(C(=O)CCCOc1ccc2c(c1)CN1CC(=O)NC1=N2)C1CCCCC1 | 350 |  |
| 470 nM |  | 26 nM | 78 nM | C[C@H]1C(=O)NC2=Nc3ccc(OCCCC(=O)N(C)C4CCCCC4)cc3CN21 | 18 |  |
| 250 nM |  | 1 nM | 4.2 nM | CN(C(=O)CCCOc1ccc2c(c1)CN1CC(=O)NC1=N2)C1CCCCCC1 | 250 |  |
| 180 nM |  | 1.5 nM | 5.2 nM | CCN(C(=O)CCCOc1ccc2c(c1)CN1CC(=O)NC1=N2)C1CCCCC1 | 120 |  |
| 150 nM | 45 nM | 2.7 nM |  | C=c1c(=O)[nH]c2n1Cc1cc(OCCCC(=O)N(C)C3CCCCC3)ccc1N=2 | 55.5 |  |
| 130 nM | 14 nM | 5.9 nM |  | CC1c2cc(OCCCC(=O)N(C)C3CCCCC3)ccc2NC2=NC(=O)CN21 (centres undefined) | 22 |  |
| 105 nM | < 10 nM | 1.3 nM |  | COCCN(C(=O)CCCOc1ccc2c(c1)CN1CC(=O)NC1=N2)C1CCCCC1 | 81 |  |
